Test results: ChEMBL document CHEMBL1151198, “A new antimalarial quassinoid from Simaba orinocensis” (J Nat Prod, 2004)
Converted amounts (≈) assume the structure as drawn. The source made the active and inactive calls. No cut-off for these calls is given here.

Tests used:
[1] = Specific index, ratio of IC50 for mouse RAW264.7 to IC50 for iNOS production in mouse RAW264.7
Outline: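 Index calculated as the MTT IC50 in RAW 264.7 cells divided by the iNOS IC50 in the same cells.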

[2] = system: RAW264.7; experiment: Cytotoxicity against mouse RAW264.7 cells after 2 days by MTT assay; type: cell-based; settings: RAW264.7, 48 h
Outline: (§1)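 MTT viability assay, run on CHO-ICAM-1 cells and, separately, on RAW 264.7 cells. IC50 in µg/mL, mean ± SEM of three determinations.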

[3] = system: RAW264.7; experiment: Inhibition of iNOS production in LPS-activated mouse RAW264.7 cells after 20 hrs; type: functional, cell-based; settings: RAW264.7, 20 h
Outline: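 iNOS assay in RAW 264.7 cells, with L-NMMA, APDC and dexamethasone as reference inhibitors. IC50 in µg/mL, mean ± SEM of three determinations.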

[4] = system: Vero; experiment: Cytotoxicity against african green monkey kidney Vero cells; type: cell-based; settings: Chlorocebus sabaeus
[5] = system: Leishmania donovani; experiment: Antileishmanial activity against Leishmania donovani promastigotes after 48 hrs by alamar blue assay; type: functional, organism-based
[6] = Specific index, ratio of IC50 for human HL60 cells to MIC for LFA1/ICAM1; type: functional, HL-60
Outline: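 Index calculated as XTT-assay IC50 (µg/mL) divided by the MIC from the LFA-1/ICAM-1-mediated aggregation primary screen (µg/mL). XTT IC50 values are given as mean ± SEM of three determinations.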

[7] = target: Intercellular adhesion molecule (ICAM-1), Integrin alpha-L/beta-2 (Homo sapiens, UniProt P05107+P05362+P20701); experiment: Inhibition of LFA1/ICAM1-mediated adhesion of HL60 cells to CHO-ICAM1 cells; type: cell-based, HL-60
Chain of Intercellular adhesion molecule (ICAM-1), Integrin alpha-L/beta-2 (P20701 whole entry): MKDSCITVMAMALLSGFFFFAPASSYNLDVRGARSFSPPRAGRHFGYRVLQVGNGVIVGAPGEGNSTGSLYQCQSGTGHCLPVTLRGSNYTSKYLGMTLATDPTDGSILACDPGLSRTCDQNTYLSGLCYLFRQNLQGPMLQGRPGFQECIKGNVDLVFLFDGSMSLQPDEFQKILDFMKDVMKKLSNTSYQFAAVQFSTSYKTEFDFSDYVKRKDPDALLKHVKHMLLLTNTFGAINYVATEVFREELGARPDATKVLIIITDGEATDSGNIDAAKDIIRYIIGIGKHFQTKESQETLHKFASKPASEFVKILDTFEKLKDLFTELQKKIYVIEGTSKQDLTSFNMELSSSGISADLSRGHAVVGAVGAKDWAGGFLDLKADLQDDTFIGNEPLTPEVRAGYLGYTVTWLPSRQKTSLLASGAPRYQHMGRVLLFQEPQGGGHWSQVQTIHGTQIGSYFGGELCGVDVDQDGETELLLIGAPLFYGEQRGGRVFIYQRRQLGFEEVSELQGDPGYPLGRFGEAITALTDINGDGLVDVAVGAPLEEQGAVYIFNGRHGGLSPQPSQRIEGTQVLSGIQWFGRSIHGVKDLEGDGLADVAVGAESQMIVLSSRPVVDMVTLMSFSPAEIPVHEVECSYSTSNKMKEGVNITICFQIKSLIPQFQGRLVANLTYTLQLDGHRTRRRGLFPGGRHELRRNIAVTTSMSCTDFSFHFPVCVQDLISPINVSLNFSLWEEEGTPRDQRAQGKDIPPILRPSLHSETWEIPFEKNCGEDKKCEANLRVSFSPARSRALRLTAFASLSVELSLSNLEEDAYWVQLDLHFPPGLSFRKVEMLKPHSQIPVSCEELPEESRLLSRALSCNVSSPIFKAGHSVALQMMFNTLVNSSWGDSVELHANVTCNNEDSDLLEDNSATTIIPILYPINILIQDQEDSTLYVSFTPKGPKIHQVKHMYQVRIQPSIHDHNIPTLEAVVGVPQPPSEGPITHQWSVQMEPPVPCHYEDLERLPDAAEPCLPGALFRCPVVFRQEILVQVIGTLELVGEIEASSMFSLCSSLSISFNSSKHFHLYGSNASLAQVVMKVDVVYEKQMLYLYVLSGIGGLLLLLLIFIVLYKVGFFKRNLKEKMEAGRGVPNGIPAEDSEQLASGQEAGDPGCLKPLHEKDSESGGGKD
Chain of Intercellular adhesion molecule (ICAM-1), Integrin alpha-L/beta-2 (P05362 whole entry): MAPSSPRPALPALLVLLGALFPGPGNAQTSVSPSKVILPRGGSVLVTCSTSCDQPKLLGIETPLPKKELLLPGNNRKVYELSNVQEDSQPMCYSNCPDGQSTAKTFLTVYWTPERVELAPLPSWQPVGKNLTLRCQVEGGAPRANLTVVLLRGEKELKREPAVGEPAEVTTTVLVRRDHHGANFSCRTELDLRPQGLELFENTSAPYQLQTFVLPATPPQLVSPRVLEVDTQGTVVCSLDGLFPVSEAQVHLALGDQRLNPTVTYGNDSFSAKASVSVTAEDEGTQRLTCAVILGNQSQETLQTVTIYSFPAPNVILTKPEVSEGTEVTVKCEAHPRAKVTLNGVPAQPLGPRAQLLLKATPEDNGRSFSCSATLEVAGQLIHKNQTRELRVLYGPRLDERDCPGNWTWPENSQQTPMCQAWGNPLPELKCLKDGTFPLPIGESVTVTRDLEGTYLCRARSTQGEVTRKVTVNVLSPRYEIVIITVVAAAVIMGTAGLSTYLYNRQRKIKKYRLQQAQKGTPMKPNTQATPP
Chain of Intercellular adhesion molecule (ICAM-1), Integrin alpha-L/beta-2 (P05107 whole entry): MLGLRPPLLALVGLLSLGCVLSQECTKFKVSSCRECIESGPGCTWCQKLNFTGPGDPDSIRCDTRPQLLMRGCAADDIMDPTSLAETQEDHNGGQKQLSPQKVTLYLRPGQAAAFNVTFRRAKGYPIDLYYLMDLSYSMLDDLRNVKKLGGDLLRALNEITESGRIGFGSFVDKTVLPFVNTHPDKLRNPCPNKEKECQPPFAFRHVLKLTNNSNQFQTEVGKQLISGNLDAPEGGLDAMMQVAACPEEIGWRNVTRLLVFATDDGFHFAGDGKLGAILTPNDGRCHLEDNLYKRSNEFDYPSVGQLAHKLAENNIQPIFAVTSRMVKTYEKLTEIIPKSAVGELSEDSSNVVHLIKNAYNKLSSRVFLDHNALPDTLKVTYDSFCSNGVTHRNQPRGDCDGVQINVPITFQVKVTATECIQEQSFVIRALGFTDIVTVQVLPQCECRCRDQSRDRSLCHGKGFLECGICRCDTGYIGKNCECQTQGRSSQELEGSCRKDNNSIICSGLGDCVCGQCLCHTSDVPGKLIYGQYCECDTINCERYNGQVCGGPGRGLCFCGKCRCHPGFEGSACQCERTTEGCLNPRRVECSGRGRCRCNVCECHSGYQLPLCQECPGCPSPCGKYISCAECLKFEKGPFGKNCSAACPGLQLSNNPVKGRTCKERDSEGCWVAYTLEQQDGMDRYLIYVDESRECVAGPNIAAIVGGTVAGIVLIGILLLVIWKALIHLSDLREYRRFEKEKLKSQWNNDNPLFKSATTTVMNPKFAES
Outline: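 Secondary LFA-1/ICAM-1-mediated adhesion assay using HL-60 cells and CHO-ICAM-1 cells, with cytochalasin B as standard. IC50 in µg/mL, mean ± SEM of three determinations.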

[8] = target: Intercellular adhesion molecule (ICAM-1), Integrin alpha-L/beta-2 (Homo sapiens) (UniProt P20701+P05362+P05107); experiment: Inhibition of LFA1/ICAM1-mediated HL60 cell aggregation; type: cell-based; settings: HL-60
Outline: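 Primary screen for LFA-1/ICAM-1-mediated cell aggregation run together with an XTT cell-proliferation read-out. Aggregation potency is reported as a minimum inhibitory concentration in µg/mL.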

[9] = system: HL-60; experiment: Cytotoxicity against human HL60 cells by XTT assay; type: cell-based
Outline: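 XTT proliferation read-out combined with the primary assay for inhibitors of LFA-1/ICAM-1-mediated cell aggregation. IC50 in µg/mL, mean ± SEM of three determinations.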

[10] = system: CHO; experiment: Cytotoxicity against CHO cells transfected with ICAM1 by MTT assay; type: cell-based; settings: Cricetulus griseus; outline: as §1
[11] = Specific index, ratio of IC50 for CHO cells to IC50 for LFA1/ICAM1
Outline: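 Ratio of the MTT IC50 against CHO-ICAM-1 cells to the IC50 from the secondary LFA-1/ICAM-1-mediated adhesion assay, in which HL-60 cells adhere to CHO-ICAM-1 cells. IC50 values are in µg/mL, as mean ± SEM of three determinations.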

[12] = system: Plasmodium falciparum; experiment: Antimalarial activity against chloroquine-resistant Plasmodium falciparum W2 by LDH assay; type: functional, organism-based
[13] = system: SK-MEL; experiment: Cytotoxicity against human SK-MEL cells after 48 hrs by neutral red staining; type: functional, cell-based
Outline: (§2)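 Human tumour lines: SK-MEL (malignant melanoma), KB (epidermal carcinoma), BT-549 (ductal carcinoma) and SK-OV-3 (ovary carcinoma). Compounds tested up to a maximum of 10 µg/mL, with doxorubicin as reference. IC50 given in µg/mL as mean ± SEM of three determinations.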

[14] = system: KB; experiment: Cytotoxicity against human KB cells after 48 hrs by neutral red staining; type: functional, cell-based; outline: as §2
[15] = system: HeLa; experiment: Inhibition of translation in human HeLa cells at 2 uM by 35S-methionine metabolic labeling study; type: functional, cell-based
[16] = system: Plasmodium falciparum; experiment: Antimalarial activity against chloroquine-sensitive Plasmodium falciparum D6 by LDH assay; type: functional, organism-based
[17] = system: HeLa; experiment: Inhibition of protein synthesis in human HeLa cells at 2 uM by [35S]methionine metabolic labeling study; type: functional
[18] = system: HeLa; experiment: Inhibition of protein synthesis in human HeLa cells assessed as translation at 2 uM by [35S]methionine metabolic labeling study; type: functional; set-up: scale not given: the % may be the effect or the level left
[19] = Inhibition of protein biosynthesis in mouse Krebs cells assessed as renilla luciferase activity at 0.4 uM after 1 hr by translation assay relative to control; type: functional
Outline: (§3)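 In vitro Krebs cell-extract translation system with firefly and Renilla luciferase read-outs, reported as average relative luciferase values. Compounds were tested at fixed concentrations (0.4–10 µM). DMSO (0.5%) served as vehicle control.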

[20] = Inhibition of protein biosynthesis in mouse Krebs cells assessed as renilla luciferase activity at 2 uM after 1 hr by translation assay relative to control; type: functional
Outline: (§4)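 In vitro Krebs cell translation system read by firefly and renilla luciferase. Compounds at 10 or 2 µM; anisomycin 10 µM as reference and 0.5% DMSO as vehicle control. Values are average luciferase activity relative to control.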

[21] = Selectivity index, ratio of IC50 for african green monkey (Cercopithecus aethiops) Vero cells to IC50 for chloroquine-sensitive Plasmodium falciparum D6; type: toxicity, cell-based; settings: read-out: Ratio IC50
[22] = Inhibition of protein biosynthesis in mouse Krebs cells assessed as firefly luciferase activity at 2 uM after 1 hr by translation assay relative to control; type: functional; outline: as §4
[23] = system: BT-549; experiment: Cytotoxicity against human BT549 cells after 48 hrs by neutral red staining; type: functional, cell-based; settings: BT-549, 48 h; outline: as §2
[24] = system: SK-OV-3; experiment: Cytotoxicity against human SKOV3 cells after 48 hrs by neutral red staining; type: functional, cell-based; settings: SK-OV-3, 48 h; outline: as §2
[25] = Inhibition of protein biosynthesis in mouse Krebs cells assessed as firefly luciferase activity at 0.4 uM after 1 hr by translation assay relative to control; type: functional; outline: as §3
[26] = Selectivity index, ratio of IC50 for african green monkey (Cercopithecus aethiops) Vero cells to IC50 for chloroquine-resistant Plasmodium falciparum W2; type: toxicity, cell-based; settings: read-out: Ratio IC50
[27] = system: HeLa; experiment: Inhibition of translation in human HeLa cells at 0.4 uM by 35S-methionine metabolic labeling study; type: functional, cell-based

SMILES	Ratio [1]	IC50 [2]	IC50 [3]	IC50 [4]	IC50 [5]	IC90 [5]	Ratio [6]	IC50 [7]	MIC [8]	IC50 [9]	IC50 [10]	further results
N.S=C(S)N1CCCC1 [PYRROLIDINE DITHIOCARBAMIC ACID, AMMONIUM SALT]	<0.02	< 0.4 µg/mL	21 µg/mL	–	–	–	–	–	–	–	–	–
CCN(CC)CCCC(C)Nc1ccnc2cc(Cl)ccc12 (centres undefined) [CHLOROQUINE]	–	–	–	> 10 µg/mL	–	–	–	–	–	–	–	–
N=C(N)c1ccc(OCCCCCOc2ccc(C(=N)N)cc2)cc1 [PENTAMIDINE]	–	–	–	–	1.6 µg/mL (≈ 4.7 µM)	3.5 µg/mL (≈ 10.3 µM)	–	–	–	–	–	–
C[C@@H]1C[C@H]2[C@@H]3CCC4=CC(=O)C=C[C@]4(C)[C@@]3(F)[C@@H](O)C[C@]2(C)[C@@]1(O)C(=O)CO [DEXAMETHASONE]	0.69	> 25 µg/mL	36 µg/mL (≈ 91.7 µM)	–	–	–	–	–	–	–	–	–
C=C1[C@@H](C)[C@H]2[C@H](Cc3ccccc3)NC(=O)[C@]23OC(=O)/C=C/[C@H](O)CCC[C@@H](C)C/C=C/[C@H]3[C@@H]1O [CYTOCHALASIN B]	1.1	6.5 µg/mL (≈ 13.6 µM)	5.6 µg/mL (≈ 11.7 µM)	–	–	–	17.2	14.8 µM	2.3 µg/mL (≈ 4.8 µM)	40 µg/mL (≈ 83.4 µM)	0.26 µg/mL (≈ 0.542 µM)	Ratio [11]: 0.04
CC[C@@H](C)C(=O)O[C@H]1C(=O)O[C@@H]2C[C@H]3C(C)=CC(=O)[C@@H](O)[C@]3(C)[C@H]3[C@@H](O)[C@H](O)[C@]4(C)OC[C@]32[C@@H]14 [SIMALIKALACTONE D]	–	0.08 µg/mL (≈ 0.167 µM)	0.76 µg/mL (≈ 1.59 µM)	2.3 µg/mL (≈ 4.81 µM)	0.035 µg/mL (≈ 0.0731 µM)	0.2 µg/mL (≈ 0.418 µM)	2.5	> 52.2 µM	0.01 µg/mL (≈ 0.0209 µM)	0.025 µg/mL (≈ 0.0522 µM)	0.032 µg/mL (≈ 0.0669 µM)	IC50 [12]: 0.00367 µg/mL (≈ 0.00767 µM); IC50 [13]: 0.28 µg/mL (≈ 0.585 µM); IC50 [14]: 1 µg/mL (≈ 2.09 µM); Activity [15]: Active; IC50 [16]: 0.003 µg/mL (≈ 0.00627 µM); inhibition at 2 µM [17]: 98.5%; Activity [18]: 1.5%; Activity [19]: 0.25; Activity [20]: 0.09; selectivity ratio [21]: 750; Activity [22]: 0.05; IC50 [23]: 0.3 µg/mL (≈ 0.627 µM); IC50 [24]: 0.3 µg/mL (≈ 0.627 µM); Activity [25]: 0.17; selectivity ratio [26]: 613; Activity [27]: Active
